Laboratory results: ChEMBL document CHEMBL4513216, “Probing the Open Global Health Chemical Diversity Library for Multistage-Active Starting Points for Next-Generation Antimalarials” (ACS Infect Dis, 2020)

Experiment: Toxicity liver stage against HepG2, at 10uM
Format: cell-based
Set-up: test concentration 10 uM, cell line HepG2-A16-CD81EGFP
Details: human, HepG2-A16-CD81EGFP cells; read-out: INHIBITION
Procedure, shortened: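 Uninfected HepG2-A16-CD81EGFP cells, 3 × 10^3 per well, 1536-well, plated on prespotted compound at 10 μM final, parasite-free screening media added to match infected plates; puromycin 10 μM positive, DMSO 0.5% negative; run in parallel with 48 h PbLuc assay at 37 °C, 5% CO2; viability by CellTiter-Glo luminescence, normalized to controls.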

Q: With CC(Cn1cccn1)NC(=O)Nc1nnc(C2CC2)s1 (stereo not given) as the compound, how does the cytotoxicity at 10 µM read?
A: The cytotoxicity at 10 µM was -1.71%.

Q: Which cytotoxicity at 10 µM does the source give for COc1ccccc1CC(=O)N1CCCC(n2nc(C)cc2C)C1 (stereo not given) here?
A: Its cytotoxicity at 10 µM is -4.48%.

Q: With CN1CCC(c2nnc3n2CCN(S(=O)(=O)c2ccccc2)C3)CC1 as the compound, how does the cytotoxicity at 10 µM read?
A: Its cytotoxicity at 10 µM is -2.02%.

Q: Which cytotoxicity at 10 µM does the source give for O=C(c1ccc[nH]1)N1CCc2onc(COc3cccnc3)c2C1 here?
A: The cytotoxicity at 10 µM was -62.6%.

Q: For CCc1[nH]c2ccc(CNc3cncc(C(=O)N(C)C)n3)cc2c1C, which cytotoxicity at 10 µM is on record?
A: Its cytotoxicity at 10 µM is 7.59%.

Q: With Cc1nc(CN2CCOCC3(CCCN(c4cnccn4)C3)C2)cs1 (stereo not given) as the compound, how does the cytotoxicity at 10 µM read?
A: The cytotoxicity at 10 µM was -1.81%.

Q: Which cytotoxicity at 10 µM does the source give for CCCc1cc(C(=O)NCCC2=CCCCC2)[nH]n1 here?
A: The cytotoxicity at 10 µM was -51.8%.

Q: For CN1CCN(CC2CC2)C(=O)c2cnc(N3CCCCC3)nc21, which cytotoxicity at 10 µM is on record?
A: Its cytotoxicity at 10 µM is 4.84%.

Q: For COc1cc(N2CC[C@@H]3O[C@H](C(=O)NCC4CC4)C[C@@H]32)ncn1, which cytotoxicity at 10 µM is on record?
A: Its cytotoxicity at 10 µM is 10.7%.

Q: For CN(CCOc1cccc(S(C)(=O)=O)c1)CC(F)F, which cytotoxicity at 10 µM is on record?
A: Its cytotoxicity at 10 µM is 13%.

Q: For CN(C)C(=O)c1cccc(CN2CCN(CCO)CC2)c1, which cytotoxicity at 10 µM is on record?
A: The cytotoxicity at 10 µM was -28.6%.

Q: With CC(=O)NCC(=O)N1Cc2nccn2CC(COc2cccnc2)C1 (stereo not given) as the compound, how does the cytotoxicity at 10 µM read?
A: The cytotoxicity at 10 µM was -2.6%.

Q: For Cc1ccc(-c2ccnc(N(C)CC3CCCN3C)n2)c(C)n1 (stereo not given), which cytotoxicity at 10 µM is on record?
A: Its cytotoxicity at 10 µM is -9.66%.

Q: With CC(=O)N(C/C=C/c1ccccc1)CCO as the compound, how does the cytotoxicity at 10 µM read?
A: Its cytotoxicity at 10 µM is 4.64%.

Q: For CC(C(=O)NCc1ccnc(N2CCCCCC2)c1)n1cccn1 (stereo not given), which cytotoxicity at 10 µM is on record?
A: Its cytotoxicity at 10 µM is -15.8%.

Q: Which cytotoxicity at 10 µM does the source give for CC(C)[C@H](N)C(=O)N1CCCC(C2=Nc3ccccc3S(=O)(=O)N2)C1 (stereo not given in full) here?
A: Its cytotoxicity at 10 µM is 7.96%.

Q: For CCc1ccc(C(=O)NC2CCCN(c3ccn(C)n3)C2=O)o1 (stereo not given), which cytotoxicity at 10 µM is on record?
A: The cytotoxicity at 10 µM was -2.43%.

Q: For CCC(CO)N(Cc1ccsc1)Cc1c(C)nn(C)c1Cl (stereo not given), which cytotoxicity at 10 µM is on record?
A: Its cytotoxicity at 10 µM is 17.8%.

Q: For CC(C)COCCC(=O)NCCC(=O)N1CCN(c2ccccn2)CC1, which cytotoxicity at 10 µM is on record?
A: The cytotoxicity at 10 µM was 9.46%.

Q: With Cc1ncc2c(n1)CN(Cc1nc(-c3cccs3)no1)CC2 as the compound, how does the cytotoxicity at 10 µM read?
A: Its cytotoxicity at 10 µM is -9.8%.

Q: Which cytotoxicity at 10 µM does the source give for CN(Cc1ccc(-n2cccn2)cc1)CC1CCCN1c1cccnn1 (stereo not given) here?
A: The cytotoxicity at 10 µM was -3.98%.

Q: With CCCNC(=O)NC(=O)CN(CC(C)O)c1ccccc1 (stereo not given) as the compound, how does the cytotoxicity at 10 µM read?
A: Its cytotoxicity at 10 µM is -2.48%.

Q: Which cytotoxicity at 10 µM does the source give for CN(C)CCOC1CC2(CCN(c3cnccn3)CC2)c2ccccc21 (stereo not given) here?
A: The cytotoxicity at 10 µM was -2.69%.

Q: Which cytotoxicity at 10 µM does the source give for O=C(Cc1cccc(F)c1)NCCNCC1CNc2ccnn2C1 (stereo not given) here?
A: Its cytotoxicity at 10 µM is 2.04%.

Q: Which cytotoxicity at 10 µM does the source give for COCCOCC(=O)N1C[C@@H]2CC[C@H](Oc3cccc(F)c3)[C@@H]2C1 here?
A: Its cytotoxicity at 10 µM is -26%.

Q: With CCCNC(=O)N1CCC(c2nnc(Cn3cccn3)n2C2CC2)CC1 as the compound, how does the cytotoxicity at 10 µM read?
A: The cytotoxicity at 10 µM was -7.92%.

Q: For COc1ccc2c(ccn2CCC(=O)N[C@H](C(=O)O)C(C)C)c1, which cytotoxicity at 10 µM is on record?
A: Its cytotoxicity at 10 µM is 5.98%.

Q: Which cytotoxicity at 10 µM does the source give for O=C(C1CC(F)(F)C1)N1C[C@@H]2CN(CC3CC3)CCO[C@@H]2C1 here?
A: Its cytotoxicity at 10 µM is -0.336%.

Q: Which cytotoxicity at 10 µM does the source give for CCN1C[C@@H]2[C@@H](OC)CCN(C(=O)c3cc(C)nn3CC)[C@@H]2C1 here?
A: The cytotoxicity at 10 µM was -118%.

Q: Which cytotoxicity at 10 µM does the source give for CN(C(=O)C1CSCN1S(=O)(=O)c1ccc(F)cc1)C1CC1 (stereo not given) here?
A: Its cytotoxicity at 10 µM is 1.18%.

Q: With CCOC(=O)[C@]12CCCN(Cc3cccs3)C[C@H]1CN(CCOC)C2 as the compound, how does the cytotoxicity at 10 µM read?
A: Its cytotoxicity at 10 µM is 5.13%.

Q: With CCc1ncncc1C(=O)NC1CCc2nc(C)cn2C1 (stereo not given) as the compound, how does the cytotoxicity at 10 µM read?
A: Its cytotoxicity at 10 µM is -17.3%.

Q: For CC(C)COCCCNC(=O)c1cccnc1N1CCOCC1, which cytotoxicity at 10 µM is on record?
A: The cytotoxicity at 10 µM was -5.12%.

Q: Which cytotoxicity at 10 µM does the source give for O=C(NC1CC1)c1ccnc(N2CCOC(c3ccc(Cl)c(Cl)c3)C2)c1 (stereo not given) here?
A: Its cytotoxicity at 10 µM is 14%.

Q: Which cytotoxicity at 10 µM does the source give for CCOc1ccc(C(=O)CCC(=O)N(C)Cc2nc(C)c[nH]2)cc1C here?
A: Its cytotoxicity at 10 µM is -5.45%.

Q: Which cytotoxicity at 10 µM does the source give for CC(C)NC(=O)[C@@H]1CN(Cc2ccc3c(c2)OCO3)C[C@H]2OCC[C@H]21 here?
A: Its cytotoxicity at 10 µM is 3.65%.

Q: For COc1ccccc1CNC(=O)CN(C)C(C)c1ccon1 (stereo not given), which cytotoxicity at 10 µM is on record?
A: The cytotoxicity at 10 µM was -4.29%.

Q: Which cytotoxicity at 10 µM does the source give for Cc1cnc(NC(=O)c2cccc(CN(C)Cc3ccno3)c2)s1 here?
A: Its cytotoxicity at 10 µM is 61.3%.

Q: For CCn1cc(S(=O)(=O)N(C)Cc2c(Br)cnn2CC)c(C)n1, which cytotoxicity at 10 µM is on record?
A: Its cytotoxicity at 10 µM is 3.3%.

Q: For CCOC(=O)C1CN(C(=O)COC)Cc2ncn(CC)c21 (stereo not given), which cytotoxicity at 10 µM is on record?
A: The cytotoxicity at 10 µM was 6.01%.

Q: For CN(C)CCCNc1ncnc2cccc(F)c12, which cytotoxicity at 10 µM is on record?
A: The cytotoxicity at 10 µM was 9.66%.

Q: With C[C@H](NC(=O)N1CCC(Cc2ccccc2)CC1)C(=O)O as the compound, how does the cytotoxicity at 10 µM read?
A: Its cytotoxicity at 10 µM is -1.65%.

Q: For COc1ccc(CNCCc2cc(F)cc3c2OCOC3)cc1OC, which cytotoxicity at 10 µM is on record?
A: Its cytotoxicity at 10 µM is -6.9%.

Q: Which cytotoxicity at 10 µM does the source give for CCc1nnc(SCC(=O)N2CCc3[nH]nc(C4CCC4)c3C2)o1 here?
A: Its cytotoxicity at 10 µM is -5.22%.

Q: Which cytotoxicity at 10 µM does the source give for Cc1cc(C)n(CC2CCN(CC(O)CN3CCOCC3)CC2)n1 (stereo not given) here?
A: The cytotoxicity at 10 µM was -7.35%.

Q: Which cytotoxicity at 10 µM does the source give for CC(C)c1nn(C)c(N(C)C)c1CNCc1ccnn1C here?
A: The cytotoxicity at 10 µM was 0.926%.

Q: Which cytotoxicity at 10 µM does the source give for Cc1ccc(NC(=O)Cn2ncc(SCC(N)=O)c(Cl)c2=O)cc1 here?
A: Its cytotoxicity at 10 µM is -16.9%.

Q: Which cytotoxicity at 10 µM does the source give for O=C1CC(c2ccc(F)c(F)c2)c2snc(C(=O)O)c2N1 (stereo not given) here?
A: The cytotoxicity at 10 µM was 6.95%.

Q: With Cc1cc(NC(=O)N2CCN(C)CC2C)n(C)n1 (stereo not given) as the compound, how does the cytotoxicity at 10 µM read?
A: The cytotoxicity at 10 µM was 9.92%.

Q: Which cytotoxicity at 10 µM does the source give for Cc1cnc(CCNC(=O)NCCc2ccc(O)cc2)s1 here?
A: The cytotoxicity at 10 µM was -0.276%.

Q: With O=C(CCCc1ccccn1)N1CCOc2ccc(F)cc21 as the compound, how does the cytotoxicity at 10 µM read?
A: Its cytotoxicity at 10 µM is 9.81%.

Q: Which cytotoxicity at 10 µM does the source give for COc1ccc(CC(=O)N2CCCCC2Cn2cc(C)cn2)cc1F (stereo not given) here?
A: The cytotoxicity at 10 µM was -14.1%.

Q: With CCCNC(=O)CN1CCOC(c2ccc(Br)cc2)C1 (stereo not given) as the compound, how does the cytotoxicity at 10 µM read?
A: The cytotoxicity at 10 µM was -2.56%.

Q: Which cytotoxicity at 10 µM does the source give for COCCN1C(=O)[C@@H]2CC[C@H]1CN(C(=O)Cc1ccc(O)c(Cl)c1)C2 here?
A: Its cytotoxicity at 10 µM is -4.26%.

Q: Which cytotoxicity at 10 µM does the source give for NC(=O)CCN(CC(=O)NCc1cccs1)c1ccc(F)cc1 here?
A: The cytotoxicity at 10 µM was 8.75%.
